Source: ChEMBL document CHEMBL4622848, “Syntheses, in vitro α-amylase and α-glucosidase dual inhibitory activities of 4-amino-1,2,4-triazole derivatives their molecular docking and kinetic studies” (Bioorg Med Chem, 2020)
pIC50: −log10 of the molar value.

How the values were obtained:
[1] = Inhibition of rat intestinal alpha-glucosidase using p-nitrophenyl-alpha-D-glucopyranoside as substrate preincubated for 5 mins followed by substrate addition and measured after 5 mins by spectrophotometric analysis
Procedure, shortened: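 Enzyme source: rat intestinal acetone powder in saline (100:1 w/v), sonicated and centrifuged; supernatant used. Samples (5 mg/mL in DMSO) in 100 mM phosphate buffer pH 6.8, incubated 5 min with enzyme. Then 5 mM p-nitrophenyl-α-D-glucopyranoside added, and p-nitrophenol read at 405 nm after 5 min. Blanks had buffer in place of substrate, controls had DMSO. Inhibition computed from control and sample absorbance.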

[2] = target: T1, Alpha amylase (Homo sapiens, UniProt P0DUB6); assay: Inhibition of alpha-amylase (unknown origin) using starch as substrate preincubated for 10 mins followed by substrate addition and measured after 10 mins by dinitrosalicylic acid reagent based assay
T1 sequence (P0DUB6 whole entry): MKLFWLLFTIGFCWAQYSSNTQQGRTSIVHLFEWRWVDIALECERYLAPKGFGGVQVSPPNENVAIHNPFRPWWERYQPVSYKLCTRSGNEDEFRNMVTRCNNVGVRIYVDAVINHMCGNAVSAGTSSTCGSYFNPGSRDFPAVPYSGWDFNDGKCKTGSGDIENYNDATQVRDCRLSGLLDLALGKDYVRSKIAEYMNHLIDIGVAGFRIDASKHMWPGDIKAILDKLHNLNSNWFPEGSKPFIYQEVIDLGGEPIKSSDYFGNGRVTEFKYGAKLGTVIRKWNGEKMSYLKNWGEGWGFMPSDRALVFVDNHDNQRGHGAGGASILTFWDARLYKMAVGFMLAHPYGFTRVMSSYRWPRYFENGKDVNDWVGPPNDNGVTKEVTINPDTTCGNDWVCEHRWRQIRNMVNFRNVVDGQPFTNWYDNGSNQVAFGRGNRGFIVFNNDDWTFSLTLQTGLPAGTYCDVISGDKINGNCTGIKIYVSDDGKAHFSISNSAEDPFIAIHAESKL
Procedure, shortened: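 Enzyme at 0.5 mg/mL in […] pH 6.9, preincubated 10 min at 25 °C with test sample (100, 200, 400, 800, 1000 µg/mL). Then 1% starch in 0.02 M sodium phosphate pH 6.9 added, 10 min at 25 °C.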

[3] = species on record: Homo sapiens; assay: Uncompetitive inhibition of alpha-glucosidase (unknown origin) assessed as Km using varying levels of para-nitrophenyl-R-D-maltoside as substrate incubated for 30 mins by Lineweaver-Burk plot analysis
Procedure, shortened: (§1)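 Enzyme at 0.2 mg/mL per well in deionized water with PIPES pH 7.0. Inhibitor at 0.0625–0.4 mM (0.0625, 0.125, 0.3, 0.4), substrate p-nitrophenyl-R-D-maltoside at 0.1, 0.2, 0.4, 0.8 and 1.0 mM. Incubated 30 min at 25 °C with readings at 1-min intervals on a plate reader. Km and Vmax derived by enzyme-kinetic graph fitting.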

[4] = species on record: Homo sapiens; assay: Uncompetitive inhibition of alpha-glucosidase (unknown origin) assessed as Vmax using varying levels of para-nitrophenyl-R-D-maltoside as substrate incubated for 30 mins by Lineweaver-Burk plot analysis; procedure, shortened: as §1
[5] = test system: O=[N+]([O-])c1cc(O)cc(/C=N/n2cnnc2)c1; assay: (§2) Mixed type inhibition of alpha-amylase (unknown origin) assessed as Km using varying level of para-nitrophenyl-R-D-maltoside as substrate incubated for 30 mins by Lineweaver-Burk plot analysis; settings: Homo sapiens
Procedure, shortened: (§3)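 Kinetics run with inhibitor at 0.0625, 0.125, 0.3 and 0.4 mM and p-nitrophenyl-R-D-maltoside at 0.1, 0.2, 0.4, 0.8 and 1.0 mM. Enzyme at 0.2 mg/mL per well in deionized water, PIPES buffer pH 7.0, 30 min at 25 °C, absorbance on a plate reader. Vmax and Km obtained by enzyme-kinetic graph fitting.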

[6] = test system: COc1cc(/C=N/n2cnnc2)ccc1F; assay: as §2; settings: Homo sapiens; procedure, shortened: as §3
[7] = test system: Oc1ccc(/C=N/n2cnnc2)cc1; assay: as §2; settings: Homo sapiens; procedure, shortened: as §3
[8] = test system: C(=N/n1cnnc1)\c1cc2ccccc2[nH]1; assay: as §2; settings: Homo sapiens; procedure, shortened: as §3
[9] = test system: Clc1ccc(/C=N/n2cnnc2)c(Cl)c1; assay: as §2; settings: Homo sapiens; procedure, shortened: as §3
[10] = test system: COc1cc(/C=N/n2cnnc2)cc(OC)c1Br; assay: as §2; settings: Homo sapiens; procedure, shortened: as §3
[11] = test system: Nc1ncccc1/C=N/n1cnnc1; assay: as §2; settings: Homo sapiens; procedure, shortened: as §3
[12] = test system: O=[N+]([O-])c1ccc(/C=N/n2cnnc2)cc1; assay: as §2; settings: Homo sapiens; procedure, shortened: as §3
[13] = test system: COc1ccc(/C=N/n2cnnc2)c(F)c1; assay: as §2; settings: Homo sapiens; procedure, shortened: as §3
[14] = test system: Oc1ccc(/C=N/n2cnnc2)cc1Br; assay: as §2; settings: Homo sapiens; procedure, shortened: as §3
[15] = test system: O=[N+]([O-])c1cc(O)cc(/C=N/n2cnnc2)c1; assay: (§4) Mixed type inhibition of alpha-amylase (unknown origin) assessed as Vmax using varying levels of para-nitrophenyl-R-D-maltoside as substrate incubated for 30 mins by Lineweaver-Burk plot analysis; settings: Homo sapiens; procedure, shortened: as §3
[16] = test system: COc1cc(/C=N/n2cnnc2)ccc1F; assay: as §4; settings: Homo sapiens; procedure, shortened: as §3
[17] = test system: Oc1ccc(/C=N/n2cnnc2)cc1; assay: as §4; settings: Homo sapiens; procedure, shortened: as §3
[18] = test system: C(=N/n1cnnc1)\c1cc2ccccc2[nH]1; assay: as §4; settings: Homo sapiens; procedure, shortened: as §3
[19] = test system: Clc1ccc(/C=N/n2cnnc2)c(Cl)c1; assay: as §4; settings: Homo sapiens; procedure, shortened: as §3
[20] = test system: COc1cc(/C=N/n2cnnc2)cc(OC)c1Br; assay: as §4; settings: Homo sapiens; procedure, shortened: as §3
[21] = test system: Nc1ncccc1/C=N/n1cnnc1; assay: as §4; settings: Homo sapiens; procedure, shortened: as §3
[22] = test system: O=[N+]([O-])c1ccc(/C=N/n2cnnc2)cc1; assay: as §4; settings: Homo sapiens; procedure, shortened: as §3
[23] = test system: COc1ccc(/C=N/n2cnnc2)c(F)c1; assay: as §4; settings: Homo sapiens; procedure, shortened: as §3
[24] = test system: Oc1ccc(/C=N/n2cnnc2)cc1Br; assay: as §4; settings: Homo sapiens; procedure, shortened: as §3

Row | pIC50 [1] | IC50 [2] | Compound | further results
1 | 5.27 | 5.27 µM | C(=N\n1cnnc1)/c1c2ccccc2cc2ccccc12 | 
2 | 5.37 | 4.34 µM | Cc1ccc(/C=N/n2cnnc2)c(C)c1 | 
3 | 5.26 | 5.12 µM | COc1cc(/C=N/n2cnnc2)cc(OC)c1OC | 
4 | 5.26 | 5.22 µM | CCOc1cc(/C=N/n2cnnc2)ccc1OC | 
5 | 5.46 | 3.3 µM | COc1ccc(Br)cc1/C=N/n1cnnc1 | 
6 | 5.61 | 2.28 µM | Nc1ncccc1/C=N/n1cnnc1 | Km [3]: 500 µM; Vmax [4]: 685 µM/min
7 | 5.26 | 5.25 µM | COc1ccc(Br)c(/C=N/n2cnnc2)c1O | 
8 | 5.27 | 5.27 µM | Oc1ccc(O)c(/C=N/n2cnnc2)c1 | 
9 | 5.60 | 2.18 µM | Clc1ccc(/C=N/n2cnnc2)c(Cl)c1 | Km [3]: 500 µM; Vmax [4]: 685 µM/min
10 | 5.68 | 2.01 µM | C(=N\n1cnnc1)/c1cc2ccccc2[nH]1 | Km [3]: 300 µM; Vmax [4]: 703 µM/min
11 | 5.37 | 4.37 µM | COc1cccc(OC)c1/C=N/n1cnnc1 | 
12 | 5.64 | 2.41 µM | O=[N+]([O-])c1cc(O)cc(/C=N/n2cnnc2)c1 | Km [3]: 500 µM; Vmax [4]: 695 µM/min
13 | 5.20 | 6.41 µM | C(=N\n1cnnc1)/c1cc2ccc3cccc4ccc(c1)c2c34 | 
14 | 5.37 | 4.36 µM | Clc1ccc(/C=N/n2cnnc2)cc1 | 
15 | 5.26 | 5.95 µM | Oc1ccc(/C=N/n2cnnc2)c(O)c1 | 
16 | 5.27 | 5.97 µM | O=[N+]([O-])c1cccc(/C=N/n2cnnc2)c1 | 
17 | 5.58 | 2.99 µM | Oc1ccc(/C=N/n2cnnc2)cc1 | Km [3]: 400 µM; Vmax [4]: 701 µM/min
18 | 5.60 | 2.25 µM | COc1cc(/C=N/n2cnnc2)cc(OC)c1Br | Km [3]: 700 µM; Vmax [4]: 690 µM/min

Row | pIC50 [1] | IC50 [2] | Compound | further results
19 | 5.18 | 6.23 µM | COc1ccc(/C=N/n2cnnc2)cc1OCc1ccccc1 | 
20 | 5.70 |  | C[C@H]1O[C@H](O[C@H]2[C@H](O)[C@@H](O)[C@@H](O[C@H]3[C@H](O)[C@@H](O)C(O)O[C@@H]3CO)O[C@@H]2CO)[C@H](O)[C@@H](O)[C@@H]1N[C@H]1C=C(CO)[C@@H](O)[C@H](O)[C@H]1O (some centres not stated) [ACARBOSE] | 
21 | 5.24 | 5.92 µM | Oc1ccc(/C=N/n2cnnc2)c(O)c1O | 
22 | 5.26 | 5.04 µM | C(=N\n1cnnc1)/c1ccc(OCc2ccccc2)cc1 | 
23 | 5.26 | 5.69 µM | Oc1ccc(/C=N/n2cnnc2)cc1O | 
24 | 5.20 | 6.23 µM | CC(C)(C)c1cc(/C=N/n2cnnc2)c(C(C)(C)C)cc1O | 
25 | 5.28 | 5.94 µM | COc1cc(/C=N/n2cnnc2)ccc1O | 
26 | 5.27 | 5.24 µM | CCOc1ccc(/C=N/n2cnnc2)cc1OC | 
27 | 5.63 | 2.9 µM | COc1ccc(/C=N/n2cnnc2)c(F)c1 | Km [3]: 500 µM; Vmax [4]: 701 µM/min
28 | 5.49 | 3.31 µM | COc1cc(/C=N/n2cnnc2)cc(OC)c1O | 
29 | 5.20 | 6.44 µM | CC(C)(C)c1ccc(/C=N/n2cnnc2)cc1 | 
30 | 5.36 | 4.46 µM | O=[N+]([O-])c1ccc(Cl)c(/C=N/n2cnnc2)c1 | 
31 | 5.63 | 2.27 µM | Oc1ccc(/C=N/n2cnnc2)cc1Br | Km [3]: 400 µM; Vmax [4]: 698 µM/min
32 | 5.37 | 4.37 µM | COc1ccc(/C=N/n2cnnc2)c(OC)c1 | 
33 | 5.64 | 2.33 µM | COc1cc(/C=N/n2cnnc2)ccc1F | Km [3]: 500 µM; Vmax [4]: 697 µM/min
34 | 5.61 | 2.36 µM | O=[N+]([O-])c1ccc(/C=N/n2cnnc2)cc1 | Km [3]: 500 µM; Vmax [4]: 680 µM/min
35 |  |  | Alpha amylase (Homo sapiens) (from UniProt P0DUB6) | Km [5]: 1300 µM; Km [6]: 1300 µM; Km [7]: 1300 µM; Km [8]: 1500 µM; Km [9]: 1200 µM; Km [10]: 1300 µM; Km [11]: 1000 µM; Km [12]: 900 µM; Km [13]: 1300 µM; Km [14]: 1200 µM; Vmax [15]: 232 µM/min; Vmax [16]: 241 µM/min; Vmax [17]: 237 µM/min; Vmax [18]: 256 µM/min; Vmax [19]: 221 µM/min; Vmax [20]: 242 µM/min; Vmax [21]: 213 µM/min; Vmax [22]: 207 µM/min; Vmax [23]: 238 µM/min; Vmax [24]: 221 µM/min
